According to ChEMBL document CHEMBL1138270, “Antimycobacterial activities of novel 1-(cyclopropyl/tert-butyl/4-fluorophenyl)-1,4-dihydro- 6-nitro-4-oxo-7-(substituted secondary amino)-1,8-naphthyridine-3-carboxylic acid” (J Med Chem, 2007):
Values after ≈ are worked out from the molar mass of the structure shown.

Experiments:
Mus musculus [1] = experiment: Toxicity in C57BL/6 mouse at 500 mg/kg; format: organism-based; parameters: dose 500 mg/kg; settings: in vivo
In short: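 Maximum tolerated dose study in female C57BL/6 mice: single escalating doses of 100, 300 and 500 mg/kg, 3 mice/dose.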

Mus musculus [2] = experiment: Phototoxicity in Swiss Albino mouse assessed as ear erythema at 140 mg/kg, po after 4 hrs of irradiation; format: organism-based; parameters: dose 140 mg/kg, route oral; settings: in vivo
Mus musculus [3] = experiment: Phototoxicity in Swiss Albino mouse assessed as ear erythema at 140 mg/kg, po after 48 hrs of irradiation; format: organism-based; parameters: dose 140 mg/kg, route oral; settings: in vivo
Mus musculus [4] = experiment: Phototoxicity in Swiss Albino mouse assessed as ear erythema at 140 mg/kg, po after 72 hrs of irradiation; format: organism-based; parameters: dose 140 mg/kg, route oral; settings: in vivo
Mus musculus [5] = experiment: Phototoxicity in Swiss Albino mouse assessed as ear erythema at 140 mg/kg, po after 24 hrs of irradiation; format: organism-based; parameters: dose 140 mg/kg, route oral; settings: in vivo
Mus musculus [6] = experiment: Phototoxicity in Swiss Albino mouse assessed as ear thickness at 140 mg/kg, po after 4 hrs of irradiation; format: organism-based; parameters: dose 140 mg/kg, route oral; settings: in vivo
In short: (§1)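 Female Swiss albino mice (~2 months, 20-25 g) were fasted ≥18 h and given 140 mg/kg orally by gavage; controls received 0.5% Na-CMC vehicle at 10 mL/kg. UVA started right after dosing, 4 h (~18 J/cm2). Ear thickness was measured before dosing and at 4, ~24, 48, 72 and 96 h, reported as mean of left and right ears ± SEM.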

Mus musculus [7] = experiment: Phototoxicity in UV light irradiated Swiss Albino mouse assessed as ear thickness at 140 mg/kg, po; format: organism-based; parameters: dose 140 mg/kg, route oral; settings: in vivo; in short: as §1
[8] = system: Mycobacterium tuberculosis; experiment: Antimycobacterial activity against Mycobacterium tuberculosis H37Rv by agar dilution method; format: functional
In short: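 MIC was determined by agar dilution, in duplicate.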

[9] = Inhibition of Mycobacterium smegmatis DNA gyrase supercoiling activity; parameters: species or system Mycolicibacterium smegmatis
In short: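 Gyrase purified from M. smegmatis was preincubated with compound in DMSO (5% DMSO in reaction). 400 ng relaxed pUC18 was added in 35 mM Tris-HCl pH 7.5, 5 mM MgCl2, 25 mM K-glutamate, 2 mM spermidine, 2 mM ATP, BSA, tRNA and 5% glycerol, 1 h at 37 °C. Samples were heat-inactivated, run on 1% agarose in TAE, and ethidium-stained; IC50 was derived.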

Mus musculus [10] = experiment: Phototoxicity in UV light irradiated Swiss Albino mouse assessed ear erythema at 140 mg/kg, po; format: organism-based; parameters: dose 140 mg/kg, route oral; settings: in vivo
Mus musculus [11] = experiment: Phototoxicity in Swiss Albino mouse assessed as ear thickness at 140 mg/kg, po after 72 hrs of irradiation; format: organism-based; parameters: dose 140 mg/kg, route oral; settings: in vivo; in short: as §1
[12] = system: Mycobacterium tuberculosis; experiment: Antimycobacterial activity against Mycobacterium tuberculosis ATCC 35801 infected CD1 mouse assessed as lung bacterial count at 50 mg/kg, ip after 35 days post infection; format: functional; settings: route intraperitoneal
In short: (§2)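 CD-1 mice were infected intravenously via the caudal vein with about 10⁷ viable M. tuberculosis ATCC 35801. Intraperitoneal treatment began 10 days after inoculation and ran for 10 days. At 35 days post-infection, spleens and right lungs were homogenized, serially diluted 10-fold and plated on 7H10 agar at 37 °C in ambient air for 4 weeks. Counts were compared with vehicle-treated controls and given as log CFU ± SEM.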

[13] = system: Mycobacterium tuberculosis; experiment: Antimycobacterial activity against Mycobacterium tuberculosis ATCC 35801 infected CD1 mouse assessed as spleen bacterial count at 50 mg/kg, ip after 35 days post infection; format: functional; settings: route intraperitoneal; in short: as §2
[14] = system: Mycolicibacterium smegmatis; experiment: Antimicrobial activity against Mycobacterium smegmatis by agar dilution method; format: functional
In short: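 Agar dilution against M. smegmatis ATCC 14468; MIC determined in duplicate.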

Mus musculus [15] = experiment: Phototoxicity in Swiss Albino mouse assessed as ear thickness at 140 mg/kg, po after 24 hrs of irradiation; format: organism-based; parameters: dose 140 mg/kg, route oral; settings: in vivo; in short: as §1
Vero = experiment: Cytotoxicity against Vero cells after 72 hrs by MTT assay; format: cell-based; settings: Chlorocebus sabaeus
In short: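 Vero cells were exposed to serially diluted compound up to 62.5 µg/mL for 72 h. Viability was read by cellular conversion of MTT to formazan (CellTiter 96 non-radioactive proliferation assay), and IC50 was derived.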

Mus musculus [16] = experiment: Phototoxicity in Swiss Albino mouse assessed as ear thickness at 140 mg/kg, po after 96 hrs of irradiation; format: organism-based; parameters: dose 140 mg/kg, route oral; settings: in vivo; in short: as §1
Mus musculus [17] = experiment: Phototoxicity in Swiss Albino mouse assessed as ear erythema at 140 mg/kg, po after 96 hrs of irradiation; format: organism-based; parameters: dose 140 mg/kg, route oral; settings: in vivo
Mus musculus [18] = experiment: Phototoxicity in Swiss Albino mouse assessed as ear thickness at 140 mg/kg, po after 48 hrs of irradiation; format: organism-based; parameters: dose 140 mg/kg, route oral; settings: in vivo; in short: as §1
[19] = system: Mycobacterium tuberculosis; experiment: Antimycobacterial activity against Mycobacterium tuberculosis ATCC 35801 infected CD1 mouse assessed as spleen bacterial count at 25 mg/kg, ip after 35 days post infection; format: functional; settings: route intraperitoneal; in short: as §2
[20] = system: Mycobacterium tuberculosis; experiment: Antimycobacterial activity against Mycobacterium tuberculosis ATCC 35801 infected CD1 mouse assessed as lung bacterial count at 25 mg/kg, ip after 35 days post infection; format: functional; settings: route intraperitoneal; in short: as §2

Row | Structure (SMILES) | Activity (Mus musculus [2]) | Activity (Mus musculus [3]) | Activity (Mus musculus [4]) | Activity (Mus musculus [5]) | Activity (Mus musculus [6]) [mm] | Activity (Mus musculus [7]) [mm] | MIC [8] [µM] | IC50 [9] [µM] | Activity (Mus musculus [10]) | Activity (Mus musculus [11]) [mm] | MIC [14] [µM] | Activity (Mus musculus [15]) [mm] | IC50 (Vero) [µM] | Activity (Mus musculus [16]) [mm] | Activity (Mus musculus [17]) | Activity (Mus musculus [18]) [mm] | other results
1 | CC1(C)COCN1c1nc2c(cc1[N+](=O)[O-])c(=O)c(C(=O)O)cn2C(C)(C)C | Non-toxic | Toxic | Toxic | Non-toxic | 0.28 | 0.24 | 0.1 (≈ 0.039 µg/mL) | 256 | Non-toxic | 0.3 | 3.99 (≈ 1.56 µg/mL) | 0.26 | > 160 | 0.3 | Toxic | 0.29 | Activity (Mus musculus [1]): Non-toxic; Log10 cfu [12]: 5.6; Log10 cfu [13]: 5.13
2 | O=C(O)c1cn(-c2ccc(F)cc2)c2nc(N3CCSCC3)c([N+](=O)[O-])cc2c1=O | Non-toxic | Non-toxic | Non-toxic | Non-toxic | 0.27 | 0.25 | 0.44 (≈ 0.189 µg/mL) | > 232 | Non-toxic | 0.29 | 1.81 (≈ 0.779 µg/mL) | 0.26 | 72.6 | 0.29 | Non-toxic | 0.26 | 
3 | CC(C)(C)n1cc(C(=O)O)c(=O)c2cc([N+](=O)[O-])c(N3CCSCC3)nc21 | Non-toxic | Non-toxic | Non-toxic | Non-toxic | 0.28 | 0.27 | 0.99 (≈ 0.389 µg/mL) | 102 | Non-toxic | 0.3 | 1.99 (≈ 0.781 µg/mL) | 0.28 | 79.6 | 0.32 | Non-toxic | 0.29 | 
4 | CC1CN(c2nc3c(cc2[N+](=O)[O-])c(=O)c(C(=O)O)cn3-c2ccc(F)cc2)CC(C)O1 (stereo not given) | Non-toxic | Non-toxic | Non-toxic | Non-toxic | 0.25 | 0.26 | 0.43 (≈ 0.19 µg/mL) | 226 | Non-toxic | 0.3 | 1.79 (≈ 0.792 µg/mL) | 0.28 | 141 | 0.3 | Non-toxic | 0.27 | 
5 | O=C(O)c1cn2c(n1)CN(c1nc3c(cc1[N+](=O)[O-])c(=O)c(C(=O)O)cn3-c1ccc(F)cc1)CC2 | Toxic | Non-toxic | Non-toxic | Toxic | 0.32 | 0.27 | 0.38 (≈ 0.188 µg/mL) | > 202 | Non-toxic | 0.33 | 1.58 (≈ 0.781 µg/mL) | 0.33 | > 126 | 0.33 | Non-toxic | 0.32 | 
6 | COc1c(N2CCNC(C)C2)c(F)cc2c(=O)c(C(=O)O)cn(C3CC3)c12 (stereo not given) [GATIFLOXACIN] |  |  |  |  |  |  | 1.04 (≈ 0.39 µg/mL) |  |  |  | 2.08 (≈ 0.781 µg/mL) |  | > 155 |  |  |  | Log10 cfu [12]: 6.02; Log10 cfu [13]: 6.92
7 | NNC(=O)c1ccncc1 [ISONIAZID] |  |  |  |  |  |  | 0.36 (≈ 0.0494 µg/mL) |  |  |  | 45.6 (≈ 6.25 µg/mL) |  | > 456 |  |  |  | Log10 cfu [19]: 4.71; Log10 cfu [20]: 5.86
8 | CCn1cc(C(=O)O)c(=O)c2cc(F)c(N3CCNC(C)C3)c(F)c21 (stereo not given) [LOMEFLOXACIN] | Toxic | Toxic | Toxic | Toxic | 0.4 | 0.31 |  |  | Toxic | 0.64 |  | 0.48 |  | 0.6 | Toxic | 0.53 | 
